Measurements taken from publication PMC8612936 (The Lancet. Infectious Diseases, 2021).
Converted amounts (≈) assume the structure as drawn. “And” between values parts separate entries of the source, which are not always exact repeats. Equal values may be shown once. “Also recorded” adds a separate entry of the source.

Columns and labels:
[1] = Single ascending dose study; assay type: in vivo, human
[2] = Volunteer infection study; assay type: in vivo, human
Outline: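 Intravenously inoculated, blood-stage P falciparum-infected healthy volunteers received one fasted oral dose (150, 400 or 800 mg). They stayed in the clinic until day 4, then attended outpatient follow-up to day 44.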

[3] = SAD: M5717 whole-blood pharmacokinetics; assay type: in vivo, human; conditions: for Vd/F / half-life / AUC(0-inf) / AUC(0-t): whole blood; for AUC(0-t): SAD 2100 mg oral, N=1
[4] = VIS: M5717 whole-blood pharmacokinetics; assay type: in vivo; conditions: human, po
Outline: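 Healthy malaria-naive adults (18–55 y) were inoculated intravenously with about 2800 viable P falciparum-infected erythrocytes on day −8. On day 1 they took a single oral capsule dose (150, 400 or 800 mg) with 250 mL water after fasting ≥8 h, with no food until 4 h. The test compound was measured in whole blood (LLOQ 1 ng/mL), giving AUC0–∞, apparent terminal t½ and Vz/F.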

[5] = test system: Plasmodium falciparum; experiment: VIS: parasite clearance kinetics and recrudescence; assay type: in vivo; conditions: for PRR48 (95% CI), second phase: cohort estimate
Outline: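 Volunteers were given about 2800 viable P falciparum-infected erythrocytes intravenously on day −8. Parasitaemia was measured by qPCR of the 18S rRNA gene, twice daily from day 4 after inoculation. A single fasted oral dose (150, 400 or 800 mg) was given when parasitaemia was expected to reach ≥5000 parasites/mL. […] Recrudescence was followed to day 28; artemether–lumefantrine was given on recrudescence or at day 21.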

[6] = test system: Plasmodium spp; conditions: cited from earlier work
[7] = oral administration of 3–5 mg/kg; cited from earlier work
[8] = test system: CYP3A4; conditions: preclinical studies, no reference given; cited from earlier work
[9] = test system: Plasmodium falciparum; conditions: cited from earlier work
[10] = test system: M5717-resistant mutants; conditions: pyronaridine partnered with M5717; cited from earlier work
[11] = SAD 2100 mg single oral dose, N=1
[12] = SAD, all 49 participants dosed with M5717

Structure (SMILES): O=C(NCCN1CCCC1)c1cc(-c2ccc(CN3CCOCC3)cc2)nc2ccc(F)cc12 [M5717]
- M5717-related dizziness ([1]; 1800 mg only): three
- M5717-related blurred vision ([1]; 1800 mg or 2100 mg groups only): four
- M5717-related oral hypoesthesia ([1]; 1800 mg or 2100 mg groups only): three
- Any adverse event ([1]; SAD 50 mg single oral dose): 6 (100%) n (%)
- Moderate adverse event (grade 2) ([1]; SAD 50 mg single oral dose): 1 (17%) n (%)
- Moderate adverse event (grade 2) related to study treatment ([1]; SAD 50 mg single oral dose): 0 n (%)
- Severe adverse event (grade 3) ([1]; SAD 50 mg single oral dose): 1 (17%) n (%)
- Any adverse event ([1]; SAD 100 mg single oral dose): 5 (83%) n (%)
- Moderate adverse event (grade 2) ([1]; SAD 100 mg single oral dose): 1 (17%) n (%)
- Moderate adverse event (grade 2) related to study treatment ([1]; SAD 100 mg single oral dose): 0 n (%)
- Severe adverse event (grade 3) ([1]; SAD 100 mg single oral dose): 0 n (%)
- Any adverse event ([1]; SAD 200 mg single oral dose): 3 (50%) n (%)
- Moderate adverse event (grade 2) ([1]; SAD 200 mg single oral dose): 0 n (%)
- Moderate adverse event (grade 2) related to study treatment ([1]; SAD 200 mg single oral dose): 0 n (%)
- Severe adverse event (grade 3) ([1]; SAD 200 mg single oral dose): 0 n (%)
- Any adverse event ([1]; SAD 400 mg single oral dose): 4 (67%) n (%)
- Moderate adverse event (grade 2) ([1]; SAD 400 mg single oral dose): 0 n (%)
- Moderate adverse event (grade 2) related to study treatment ([1]; SAD 400 mg single oral dose): 0 n (%)
- Severe adverse event (grade 3) ([1]; SAD 400 mg single oral dose): 0 n (%)
- Any adverse event ([1]; SAD 600 mg single oral dose): 3 (50%) n (%)
- Moderate adverse event (grade 2) ([1]; SAD 600 mg single oral dose): 1 (17%) n (%)
- Moderate adverse event (grade 2) related to study treatment ([1]; SAD 600 mg single oral dose): 0 n (%)
- Severe adverse event (grade 3) ([1]; SAD 600 mg single oral dose): 0 n (%)
- Any adverse event ([1]; SAD 1000 mg single oral dose): 4 (67%) n (%)
- Moderate adverse event (grade 2) ([1]; SAD 1000 mg single oral dose): 0 n (%)
- Moderate adverse event (grade 2) related to study treatment ([1]; SAD 1000 mg single oral dose): 0 n (%)
- Severe adverse event (grade 3) ([1]; SAD 1000 mg single oral dose): 0 n (%)
- Any adverse event ([1]; SAD 1250 mg single oral dose): 5 (83%) n (%)
- Moderate adverse event (grade 2) ([1]; SAD 1250 mg single oral dose): 1 (17%) n (%)
- Moderate adverse event (grade 2) related to study treatment ([1]; SAD 1250 mg single oral dose): 1 (17%) n (%)
- Severe adverse event (grade 3) ([1]; SAD 1250 mg single oral dose): 0 n (%)
- Any adverse event ([1]; SAD 1800 mg single oral dose): 6 (100%) n (%)
- Moderate adverse event (grade 2) ([1]; SAD 1800 mg single oral dose): 0 n (%)
- Moderate adverse event (grade 2) related to study treatment ([1]; SAD 1800 mg single oral dose): 0 n (%)
- Severe adverse event (grade 3) ([1]; SAD 1800 mg single oral dose): 0 n (%)
- Any adverse event [1, 11]: 1 (100%) n (%)
- Any adverse event related to study treatment [1, 11]: 1 (100%) n (%)
- Moderate adverse event (grade 2) [1, 11]: 1 (100%) n (%)
- Moderate adverse event (grade 2) related to study treatment [1, 11]: 1 (100%) n (%)
- Severe adverse event (grade 3) [1, 11]: 0 n (%)
- Serious adverse events ([1]; SAD and VIS): No adverse event was serious; also recorded: No serious adverse events
- Severity of adverse events related to M5717 ([1]; SAD and VIS): mild or moderate
- Vital signs, ECGs, clinical laboratory parameters ([1]; SAD and VIS): No dose-related trends
- Participants with adverse events related to M5717 [1, 12]: 12 (24%) n (%)
- Participants with at least one adverse event [1, 12]: 37 (76%) n (%)
- Dose up to which M5717 is well tolerated ([1]; single oral dose, healthy adults): ≤ 1250 mg
- Any adverse event ([2]; VIS 150 mg single oral dose): 6 (100%) n (%)
- Any adverse event related to study treatment ([2]; VIS 150 mg single oral dose): 0 n (%)
- Moderate adverse event (grade 2) ([2]; VIS 150 mg single oral dose): 2 (33%) n (%)
- Moderate adverse event (grade 2) related to study treatment ([2]; VIS 150 mg single oral dose): 0 n (%)
- Severe adverse event (grade 3) ([2]; VIS 150 mg single oral dose): 0 n (%)
- Any adverse event ([2]; VIS 400 mg single oral dose): 8 (100%) n (%)
- Moderate adverse event (grade 2) ([2]; VIS 400 mg single oral dose): 3 (38%) n (%)
- Moderate adverse event (grade 2) related to study treatment ([2]; VIS 400 mg single oral dose): 0 n (%)
- Severe adverse event (grade 3) ([2]; VIS 400 mg single oral dose): 0 n (%)
- Any adverse event ([2]; VIS 800 mg single oral dose): 7 (88%) n (%)
- Any adverse event related to study treatment ([2]; VIS 800 mg single oral dose): 0 n (%)
- Moderate adverse event (grade 2) ([2]; VIS 800 mg single oral dose): 2 (25%) n (%)
- Moderate adverse event (grade 2) related to study treatment ([2]; VIS 800 mg single oral dose): 0 n (%)
- Severe adverse event (grade 3) ([2]; VIS 800 mg single oral dose): 1 (13%) n (%)
- Participants with at least one adverse event after M5717 dosing ([2]; VIS, all 22 participants): 21 (95%) n (%)
- Time of peak whole-blood concentration after dosing ([3]; across dose levels, SAD and VIS): approximately 2 h
- Time with M5717 concentration at least 3 ng/mL in all participants ([3]; doses of 150 mg and higher): at least 168 h
- Time with M5717 concentration 10 ng/mL or higher in all participants ([3]; doses of 400 mg or higher): at least 168 h
- Terminal half-life predicted before the study ([3]; human, prediction before the study): 10.4 days
- Vd/F ([3]; human, oral): 5880 to 9510 L
- half-life ([3]; human, oral): 4.42 to 8.04 days
- half-life ([3]; human, oral, 200 mg): 5.54 to 6.04 days
- AUC(0-inf) ([3]; human, po, 50 mg): 997 ng·h/mL
- Vd/F ([3]; human, po, 50 mg): 7640 L
- half-life ([3]; human, po, 50 mg): 5.54 days
- AUC(0-inf) ([3]; human, po, 100 mg): 1710 ng·h/mL
- Vd/F ([3]; human, po, 100 mg): 8890 L
- half-life ([3]; human, po, 100 mg): 5.54 days
- AUC(0-inf) ([3]; human, po, 200 mg): 3500 ng·h/mL
- Vd/F ([3]; human, po, 200 mg): 9510 L
- half-life ([3]; human, po, 200 mg): 6.04 days
- Vd/F ([3]; human, po, 400 mg): 7100 L
- half-life ([3]; human, po, 400 mg): 6.46 days
- Vd/F ([3]; human, po, 600 mg): 7160 L
- half-life ([3]; human, po, 600 mg): 7.54 days
- Vd/F ([3]; human, po, 1000 mg): 6770 L
- half-life ([3]; human, po, 1000 mg): 7.04 days
- Vd/F ([3]; human, po, 1250 mg): 6830 L
- half-life ([3]; human, po, 1250 mg): 7.5 days
- Vd/F ([3]; human, po, 1800 mg): 7060 L
- half-life ([3]; human, po, 1800 mg): 7.54 days
- AUC(0-inf) ([3]; human, po, 2100 mg): 43000 ng·h/mL
- Vd/F ([3]; human, po, 2100 mg): 7870 L
- half-life ([3]; human, po, 2100 mg): 5.83 days
- AUC(0-t) ([3]; human, po, 2100 mg, AUC0–144h): 27200 ng·h/mL
- AUC(0-t) ([3]; human, po, 2100 mg, AUC0–t): 42200 ng·h/mL
- AUC(0-inf) ([4]; 150 mg): 3100 ng·h/mL
- Vd/F ([4]; 150 mg): 5880 L
- half-life ([4]; 150 mg): 4.42 days
- Vd/F ([4]; 400 mg): 6530 L
- half-life ([4]; 400 mg): 6.08 days
- Vd/F ([4]; 800 mg): 8890 L
- half-life ([4]; 800 mg): 8.04 days
- Time of recrudescence after M5717 dosing ([5]; VIS 150 mg, individual participants): 10 days and 11 days and 19 days
- Recrudescence incidence ([5]; VIS 150 mg, six participants): 50%
- PRR48 (95% CI), second phase ([5]; VIS 400 mg single oral dose, N=6): 5127 (1006 to 26 132)
- Time of recrudescence after M5717 dosing ([5]; VIS 400 mg, both participants): 12 days
- Recrudescence incidence ([5]; VIS 400 mg, eight participants): 25%
- PRR48 (95% CI), second phase ([5]; VIS 800 mg single oral dose, N=7): 436 (179 to 1061)
- Recrudescence ([5]; VIS 800 mg, up to 21 days after dosing): No recrudescence
- Duration of initial slow parasite clearance phase ([5]; VIS 150, 400, 800 mg): 35 to 55 h
- Parasite clearance following M5717 dosing ([5]; VIS 150, 400, 800 mg): all participants
- Minimum inhibitory concentration (MIC) ([6]; estimated in mice): 3 ng/mL (≈ 6.49 nM)
- Minimum parasiticidal concentration ([6]; estimated in mice): 10 ng/mL
- Lag in antimalarial activity ([6]; in vitro and in the mouse efficacy model): 24 to 48 h
- Half-life in preclinical animal studies [7]: 18 to 20 h
- Active or toxic metabolites [8]: no active or toxic metabolites identified
- Potency against Plasmodium falciparum [9]: nanomolar potency

Structure (SMILES): COc1ccc2nc3cc(Cl)ccc3c(Nc3cc(CN4CCCC4)c(O)c(CN4CCCC4)c3)c2n1 [pyronaridine]
- Selection of M5717-resistant mutants [10]: prevented selection of M5717-resistant mutants
